Source: ChEMBL document CHEMBL1134480, “Antiplasmodial activity and cytotoxicity of bis-, tris-, and tetraquinolines with linear or cyclic amino linkers” (J Med Chem, 2001)

What was measured:
MRC5 [1] = assay: Cytotoxicity against MRC-5 cells at concentration 0.5 uM; format: functional; conditions: Homo sapiens
Summary of the method: (§1)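 MRC-5 human embryonic lung diploid cells were seeded at 5000 per well. After 24 h the cells were washed and exposed to 2-fold drug dilutions in RPMI + 5% FCS, with final DMSO below 0.5%. Incubation was 7 days at 37 °C in 5% CO2. Viability was read by MTT absorbance at 540 nm.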

MRC5 [2] = assay: Cytotoxicity against MRC-5 cells at concentration 32 uM; format: functional; conditions: Homo sapiens; summary of the method: as §1
MRC5 [3] = assay: Cytotoxicity against MRC-5 cells at concentration 1 uM; format: functional; conditions: Homo sapiens; summary of the method: as §1
MRC5 [4] = assay: Cytotoxicity against MRC-5 cells at concentration 8 uM; format: functional; conditions: Homo sapiens; summary of the method: as §1
Mus musculus [5] = species: Mus musculus; assay: In vitro cytotoxic activity against mouse peritoneal macrophages at a concentration 2 uM; Non-toxic; format: functional
Mus musculus [6] = species: Mus musculus; assay: In vitro cytotoxic activity against mouse peritoneal macrophages at a concentration 8 uM; Non-toxic; format: functional
Plasmodium falciparum [7] = assay: In vitro growth inhibition of Plasmodium falciparum FcB1R; format: functional, organism-based
Summary of the method: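 Asynchronous P. falciparum cultures were grown in human erythrocytes at 0.5% parasitemia and 1% hematocrit. They were exposed to serial drug dilutions, with DMSO ≤0.1%, for 24 h at 37 °C before adding 0.5 µCi [3H]hypoxanthine per well. Inhibition was measured as incorporated radioactivity versus drug-free controls on the same plate. IC50 came from concentration–response curves, reported as mean ± SD of three independent experiments; FcB1R used several experiments.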

Plasmodium falciparum [8] = assay: (§2) In vitro growth inhibition of Plasmodium falciparum D6; format: functional, organism-based
Summary of the method: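 Asynchronous P. falciparum cultures in human erythrocytes (0.5% parasitemia, 1% final hematocrit) exposed to serially diluted drug for 24 h at 37 °C, then pulsed with 0.5 µCi [³H]hypoxanthine per well. Inhibition from incorporated radioactivity versus drug-free control on the same plate; IC50 from concentration-response curve; mean ± SD of three independent experiments. DMSO ≤0.1% final.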

Plasmodium falciparum [9] = assay: In vitro growth inhibition of Plasmodium falciparum F32; format: functional, organism-based
Plasmodium falciparum [10] = assay: In vitro growth inhibition of Plasmodium falciparum W2; format: functional, organism-based
[11] = In vitro cytotoxic activity against mouse peritoneal macrophages at a concentration 32 uM; Toxic; format: toxicity
[12] = In vitro cytotoxic activity against mouse peritoneal macrophages at a concentration 8 uM; Toxic; format: toxicity
[13] = In vitro cytotoxic activity against mouse peritoneal macrophages at a concentration 2 uM; Toxic; format: toxicity
Plasmodium falciparum [14] = assay: as §2; format: functional, organism-based; remark: listed apart in the source
[15] = In vitro cytotoxicity against mouse peritoneal macrophages at concentration 32 uM; Toxic; format: toxicity

Row | Compound | cytotoxicity at 0.5 µM (MRC5 [1]) [%] | cytotoxicity at 32 µM (MRC5 [2]) [%] | cytotoxicity at 1 µM (MRC5 [3]) [%] | cytotoxicity at 8 µM (MRC5 [4]) [%] | Cytotoxicity (Mus musculus [5]) | Cytotoxicity (Mus musculus [6]) | IC50 (Plasmodium falciparum [7]) [nM] | IC50 (Plasmodium falciparum [8]) [nM] | IC50 (Plasmodium falciparum [9]) [nM] | IC50 (Plasmodium falciparum [10]) [nM] | Cytotoxicity [11] | Cytotoxicity [12] | Cytotoxicity [13] | IC50 (Plasmodium falciparum [14]) [nM] | Cytotoxicity [15]
1 | Clc1ccc2c(NCCN(CCNc3ccnc4cc(Cl)ccc34)Cc3ccnc4ccccc34)ccnc2c1 | 0 | 0 | 0 | 0 | Not toxic | Not toxic | > 1000 | – | – | – | – | – | – | – | –
2 | O=C(CCCC(=O)N1CCN(c2ccnc3cc(Cl)ccc23)CCN(c2ccnc3cc(Cl)ccc23)CC1)N1CCNCCNCC1 | 0 | 0 | 0 | 0 | Not toxic | Not toxic | > 1000 | – | – | – | – | – | – | – | –
3 | O=C(CCCC(=O)N1CCN(c2ccnc3cc(Cl)ccc23)CCN(c2ccnc3cc(Cl)ccc23)CC1)N1CCN(c2ccnc3cc(Cl)ccc23)CCN(c2ccnc3cc(Cl)ccc23)CC1 | 0 | 0 | 0 | 0 | Not toxic | Not toxic | 18.3 | 18.5 | 17.9 | 29.2 | – | – | – | – | –
4 | NC(=O)CCC(=O)N1CCN(c2ccnc3cc(Cl)ccc23)CCN(c2ccnc3cc(Cl)ccc23)CC1 | 0 | 0 | 0 | 0 | Not toxic | Not toxic | 980 | – | – | – | – | – | – | – | –
5 | O=C(O)CCCC(=O)N1CCN(c2ccnc3cc(Cl)ccc23)CCN(c2ccnc3cc(Cl)ccc23)CC1 | 0 | 0 | 0 | 0 | Not toxic | Not toxic | 940 | – | – | – | – | – | – | – | –
6 | O=C(CNCC(=O)N1CCN(c2ccnc3cc(Cl)ccc23)CCN(c2ccnc3cc(Cl)ccc23)CC1)N1CCN(c2ccnc3cc(Cl)ccc23)CCN(c2ccnc3cc(Cl)ccc23)CC1 | 0 | 0 | 0 | 0 | Not toxic | Not toxic | 103 | – | – | – | – | – | – | – | –
7 | CC(N)C(=O)N1CCN(c2ccnc3cc(Cl)ccc23)CCN(c2ccnc3cc(Cl)ccc23)CC1 (configuration not stated) | 0 | 88 | 0 | 0 | Not toxic | – | 228 | – | – | – | Toxic | Toxic | – | – | –
8 | O=C(O)CCC(=O)N1CCN(c2ccnc3cc(Cl)ccc23)CCN(c2ccnc3cc(Cl)ccc23)CC1 | 0 | 0 | 1 | 0 | Not toxic | Not toxic | > 1000 | – | – | – | – | – | – | – | –
9 | O=C(c1ccc(C(=O)N2CCN(c3ccnc4cc(Cl)ccc34)CCN(c3ccnc4cc(Cl)ccc34)CC2)cc1)N1CCN(c2ccnc3cc(Cl)ccc23)CCN(c2ccnc3cc(Cl)ccc23)CC1 | 0 | 0 | 0 | 0 | Not toxic | Not toxic | 266 | – | – | – | – | – | – | – | –
10 | O=C(CCCCCCCN1CCCCC1)N1CCN(c2ccnc3cc(Cl)ccc23)CCN(c2ccnc3cc(Cl)ccc23)CC1 | 0 | 91 | 0 | 91 | – | – | 81.1 | – | – | – | Toxic | Toxic | Toxic | – | –
11 | O=C(CCCCCCCC(=O)N1CCN(c2ccnc3cc(Cl)ccc23)CCN(c2ccnc3cc(Cl)ccc23)CC1)N1CCN(c2ccnc3cc(Cl)ccc23)CCN(c2ccnc3cc(Cl)ccc23)CC1 | 0 | 0 | 0 | 0 | Not toxic | Not toxic | 22.6 | – | 46.3 | 67.2 | Toxic | – | – | 41.7 | –
12 | O=C(CCCCN1CCCCC1)N1CCN(c2ccnc3cc(Cl)ccc23)CCN(c2ccnc3cc(Cl)ccc23)CC1 | 0 | 92 | 0 | 92 | Not toxic | – | 132 | – | – | – | Toxic | Toxic | – | – | –
13 | CC(C)(C)OC(=O)NCCC(=O)N1CCN(c2ccnc3cc(Cl)ccc23)CCN(c2ccnc3cc(Cl)ccc23)CC1 | 0 | 100 | 0 | 0 | Not toxic | Not toxic | > 1000 | – | – | – | – | – | – | – | Toxic
14 | O=C(CCCOCc1ccccc1)N1CCN(c2ccnc3cc(Cl)ccc23)CCN(c2ccnc3cc(Cl)ccc23)CC1 | 0 | 14 | 0 | 0 | Not toxic | Not toxic | 1000 | – | – | – | – | – | – | – | Toxic
15 | NCCN(CCNc1ccnc2cc(Cl)ccc12)CCNc1ccnc2cc(Cl)ccc12 | 0 | 51 | 0 | 0 | Not toxic | Not toxic | 606 | – | – | – | – | – | – | – | –
16 | O=C(CCCCCCCCCCCN1CCCCC1)N1CCN(c2ccnc3cc(Cl)ccc23)CCN(c2ccnc3cc(Cl)ccc23)CC1 | 0 | 89 | 11 | 92 | – | – | 109 | – | – | – | Toxic | Toxic | Toxic | – | –
17 | O=C(CCC(=O)N1CCN(c2ccnc3cc(Cl)ccc23)CCN(c2ccnc3cc(Cl)ccc23)CC1)N1CCN(c2ccnc3cc(Cl)ccc23)CCN(c2ccnc3cc(Cl)ccc23)CC1 | 0 | 0 | 0 | 0 | Not toxic | Not toxic | 38.1 | – | 23.7 | 29.5 | – | – | – | 21.9 | –
18 | N=C(N)NCCC(=O)N1CCN(c2ccnc3cc(Cl)ccc23)CCN(c2ccnc3cc(Cl)ccc23)CC1 | 0 | 0 | 0 | 0 | Not toxic | Not toxic | > 1000 | – | – | – | – | – | – | – | –
19 | CC(NC(=O)OC(C)(C)C)C(=O)N1CCN(c2ccnc3cc(Cl)ccc23)CCN(c2ccnc3cc(Cl)ccc23)CC1 (configuration not stated) | 0 | 0 | 0 | 0 | Not toxic | Not toxic | 463 | – | – | – | – | – | – | – | –
20 | O=C(CCCCCCCCCCC(=O)N1CCN(c2ccnc3cc(Cl)ccc23)CCN(c2ccnc3cc(Cl)ccc23)CC1)N1CCN(c2ccnc3cc(Cl)ccc23)CCN(c2ccnc3cc(Cl)ccc23)CC1 | 0 | 0 | 0 | 0 | Not toxic | Not toxic | 79.1 | – | 133 | 180 | – | – | – | 123 | –
21 | O=C(CCCO)N1CCN(c2ccnc3cc(Cl)ccc23)CCN(c2ccnc3cc(Cl)ccc23)CC1 | 0 | 0 | 0 | 0 | Not toxic | Not toxic | 930 | – | – | – | – | – | – | – | –
22 | O=C(CCCC(=O)N1CCN(c2ccnc3cc(Cl)ccc23)CCN(c2ccnc3cc(Cl)ccc23)CC1)N1CCNCCN(c2ccnc3cc(Cl)ccc23)CC1 | 0 | 0 | 0 | 0 | Not toxic | Not toxic | 275 | – | – | – | – | – | – | – | –
23 | NCCC(=O)N1CCN(c2ccnc3cc(Cl)ccc23)CCN(c2ccnc3cc(Cl)ccc23)CC1 | 0 | 0 | 0 | 0 | Not toxic | Not toxic | > 1000 | – | – | – | – | – | – | – | –
24 | Clc1ccc2c(N3CCNCCNCC3)ccnc2c1 | 0 | 0 | 0 | 0 | Not toxic | Not toxic | > 1000 | – | – | – | – | – | – | – | –
